Reference: PubChem BioAssay
Results filed as inconclusive are left out.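 How the source made its calls, unless noted: active means RAM network inhibition above 8.4% in each of two replicates, 3 SD over the compound average; inconclusive means above 8.4% inhibition in only one replicate; inactive means 8.4% inhibition or less in each replicate.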

Legend:
[1] = OD615 S. cerevisiae growth inhibition, permissive medium, pilot counter-assay, permissive growth control for S. cerevisiae lifespan shortening project (AID 705;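 active means growth inhibition above 25% in both replicates, a cutoff set 3 SD above the mean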); details: OD615, 24 h, at 10 µM, stronger effect = higher value
How it was run: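 System: S. cerevisiae with engineered DeaD lifespan system. Medium: SC raffinose/galactose permissive medium. Doses: single compound dose of 10 µM, 0.25% DMSO final. Schedule: 24 h exposure, 30 °C. Measured by: OD615 turbidity read. Read-out: growth inhibition.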

[2] = Restrictive medium S. cerevisiae growth inhibition, OD615, pilot screen of yeast lifespan reduction project, restrictive growth control (AID 706;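 active means growth inhibition above a set limit, 3 SD over mean compound inhibition, in both replicates, cut at about 43% in these data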;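 further: modified DeaD lifespan yeast strain shifted to restrictive glucose medium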); details: OD615, 48 h, at 10 µM, stronger effect = higher value
How it was run: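 Assay system – genetically modified Saccharomyces cerevisiae, DeaD replicative lifespan assay strain · Medium – CSMM-D glucose medium · Doses – 10 µM compound, 0.25% DMSO · Times – 4 h pre-incubation, 48 h exposure at 30 °C · Signal – optical density at 615 nm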

[3] = viability gain of MRP-1-high H69AR cells under doxorubicin, pilot screen, MRP-1 activator project, CellTiter-Glo, duplicate (AID 807;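 active means viability increase at or above a cutoff of the median across tested compounds plus 3 SD, cut at about 8.5% in these data, passing the limit was not always enough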;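 further: compound pretreatment 18-22 h then 72 h combined with doxorubicin; 0% = doxorubicin alone and 100% = vehicle without doxorubicin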); details: H69AR viability with doxorubicin, CellTiter-Glo luminescence; at 10 µM; stronger effect = higher value
[4] = growth suppression of beta-catenin knockout HCT116, pilot screen, human colon tumor cells (AID 823;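 active means cell viability at or below a set limit in both duplicate runs, the limit being the all-compound median minus 4 SD, cut at about 23% in these data, passing the limit was not always enough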;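 further: 0% = wells killed by 20 µM Hyamine and 100% = untreated DMSO cell wells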); details: CellTiter-Glo, 60 h, at 10 µM, stronger effect = lower value
[5] = growth suppression of PTEN-deleted HCT116, pilot screen, cell-based, HCT116 clonal line, CellTiter-Glo (AID 824;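 active means viability at or below 27.92% in each of two runs, the all-compound median minus 4 SD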;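 further: 0% = 20 µM Hyamine control and 100% = vehicle cell control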); details: 60 h, at 10 µM, stronger effect = lower value
[6] = inhibitors of the yeast RAM network, pilot screen, dse1pr::URA3 reporter, 5-FOA selection (AID 869;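 active means inhibition over a set limit, the all-compound mean plus 3 SD, in both replicate runs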;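 further: 0% = DMSO wells with no growth and 100% = 10 µM 1-NA-PP1 with full growth; RAM network block rescues cells from 5-FOA so hits raise OD615 growth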); details: S. cerevisiae dse1pr::URA3 5-FOA growth, OD615, 2 d; at 10 µM; stronger effect = higher value; strain carries analog-sensitive mutant Cbk1 kinase
[7] = RAM signaling pathway blockade in yeast – S. cerevisiae, Pdr1DBD-CYC8 efflux-inhibited sensitized strain, primary screen (AID 1298);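 further: 0% = DMSO untreated cells without growth and 100% = 10 µM 1-NA-PP1 full growth; higher means more yeast growth rescued from 5-FOA killing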; details: S. cerevisiae cbk1-as DSE1-URA3 strain, 5-FOA growth OD615, 2 d; at 50 µM; stronger effect = higher value

Cc1cc2ccccc2n1CCNC(=O)C(C)(C)C
inactive: growth inhibition [1] 3.07% | growth inhibition [2] 7.19% | viability increase [3] -0.5% | viability [4] 96.6% | viability [5] 103% | inhibition [6] 1.72% | RAM network inhibition [7] -1.8%

COc1ccc(N=C2SC(C(=O)O)CC(=O)N2C)cc1 (configuration not stated)
inactive: growth inhibition [1] -5.94% | growth inhibition [2] 7.82% | viability increase [3] -0.87% | viability [4] 98.1% | viability [5] 101% | inhibition [6] 0.35% | RAM network inhibition [7] 3.61%

CCOc1ccc(OCC)c(S(=O)(=O)NCCCN2CCOCC2)c1
inactive: growth inhibition [1] -13.8% | growth inhibition [2] -12.2% | viability increase [3] -0.25% | viability [4] 99.8% | viability [5] 99% | inhibition [6] 0.535% | RAM network inhibition [7] 0.2%

CCN(CC)S(=O)(=O)c1ccc(Cl)c(C(=O)NC)c1
inactive: growth inhibition [1] -15.4% | growth inhibition [2] -16.3% | viability increase [3] -0.22% | viability [4] 105% | viability [5] 96.4% | inhibition [6] 0.985% | RAM network inhibition [7] 3.63%

C/C(N)=C(/C#N)C(=O)CSc1n[nH]c(-c2ccccc2Br)n1
inactive: growth inhibition [1] -8.32% | growth inhibition [2] 8.69% | viability increase [3] 2.73% | viability [4] 110% | viability [5] 105% | inhibition [6] -0.48% | RAM network inhibition [7] -1.02%

O=C(NC1CCN(Cc2ccccc2)CC1)C1CCN(c2nnc(-n3cccc3)s2)CC1
inactive: growth inhibition [1] 3.62% | growth inhibition [2] -0.61% | viability increase [3] -2.59% | viability [4] 82.2% | viability [5] 79.3% | inhibition [6] 0.53% | RAM network inhibition [7] 2.35%

COc1ccc(C2N(c3cc(Cl)ccc3OC)C(=O)C3CCCN32)cc1OC (configuration not stated)
inactive: growth inhibition [1] -8.95% | growth inhibition [2] -8.17% | viability increase [3] -1.86% | viability [4] 106% | viability [5] 95.9% | inhibition [6] 1.02% | RAM network inhibition [7] 7.33%

O=C(CCCc1c[nH]c2ccccc12)N1CCN(c2ccc(N3CCOCC3)nn2)CC1
inactive: growth inhibition [1] -2.69% | growth inhibition [2] -3.36% | viability increase [3] -1.4% | viability [4] 102% | viability [5] 105% | inhibition [6] 0.485% | RAM network inhibition [7] -0.41%

COc1ccccc1C(=O)Nc1nnc(-c2ccc(Cl)cc2)o1
inactive: growth inhibition [1] -2.96% | growth inhibition [2] 1.53% | viability increase [3] -1.3% | viability [4] 103% | viability [5] 98.1% | inhibition [6] 0.395% | RAM network inhibition [7] -0.25%

NC(=O)c1cc(Cl)cn(-c2ccccc2)c1=O
inactive: growth inhibition [1] -13% | growth inhibition [2] -5.85% | viability increase [3] -0.12% | viability [4] 99.7% | viability [5] 95% | inhibition [6] 1.81% | RAM network inhibition [7] 4.23%

COc1cc(C2C(C(=O)c3cccs3)=C(O)C(=O)N2Cc2ccco2)cc(OC)c1OC (configuration not stated)
inactive: growth inhibition [1] -6.95% | growth inhibition [2] -3.81% | viability increase [3] -4.93% | viability [4] 93.1% | viability [5] 92.4% | inhibition [6] 2.94% | RAM network inhibition [7] 5%

CCCCn1c(=O)n(CC(=O)Nc2ccc(C)c(Cl)c2)c(=O)c2c1ncn2Cc1ccco1
inactive: growth inhibition [1] -2.46% | growth inhibition [2] -24.8% | viability increase [3] 0.99% | viability [4] 72.2% | viability [5] 72.3% | inhibition [6] 2.23% | RAM network inhibition [7] 1.61%

CCN(CC)c1cccc(OC2=NS(=O)(=O)c3ccccc32)c1
inactive: growth inhibition [1] -1.53% | growth inhibition [2] 0.2% | viability increase [3] -1.25% | viability [4] 99.1% | viability [5] 97.8% | inhibition [6] 1.63% | RAM network inhibition [7] 5.72%

O=C(CCSCCC(=O)NCc1cccs1)NCc1cccs1
inactive: growth inhibition [1] -5.92% | growth inhibition [2] 3.44% | viability increase [3] -1.73% | viability [4] 94.5% | viability [5] 96.3% | inhibition [6] 3.47% | RAM network inhibition [7] 2.86%

COc1ccc(NC(=O)CN(c2cc(C)cc(C)c2)S(=O)(=O)c2c(C)n[nH]c2C)cc1
inactive: growth inhibition [1] -9.19% | growth inhibition [2] -1.92% | viability increase [3] -2.97% | viability [4] 102% | viability [5] 94.6% | inhibition [6] 0.955% | RAM network inhibition [7] 5.46%

Cc1cc(N2CCC(N(C)C3CCCC3)CC2)nc2cc(O)ccc12
inactive: growth inhibition [1] -8.33% | growth inhibition [2] -9.98% | viability increase [3] -7.96% | viability [4] 53.9% | viability [5] 53.7% | inhibition [6] 2.4% | RAM network inhibition [7] 2.21%
